Calls of active or inactive are those of the source. The rule behind the calls is not given here.

Assay [1] relates to Jurkat. In words: Growth inhibition of human Jurkat cells assessed as decrease in cell count at 50 uM by Trypan blue dye exclusion method. In kind it is functional, cell-based.
For another assay, the system named is HeLa. In words: Antiproliferative activity against human HeLa cells after 48 hrs by MTT assay relative to control. In kind it is functional, cell-based. In a few lines: (§1)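 Cells (HeLa cervical or MCF7/AZ breast adenocarcinoma) exposed to test agents 48 h; mixtures at final 100 μM, individual isomers at final 100, 50 and 5 μM. Viability read by MTT (mitochondrial dehydrogenase activity), expressed as % remaining viability vs DMSO control. Two independent experiments, each in 4 replicates; mean ± SD.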
In general terms: Formazan colour is commonly taken as a measure of viable cells.

Assay [2] has as its system Jurkat. The assay can be described thus: Induction of apoptosis in human Jurkat cells assessed as viable cells at 50 uM after 48 hrs by flow cytometry relative to control. In kind it is functional. The note with it: read-out: Activity. In a few lines: (§2)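 Jurkat T-cell leukemia cells treated 48 h with test agents at 50 μM (podophyllotoxin reference at 5 μM). Flow cytometric annexin-V/propidium iodide staining scored % apoptotic cells and % live cells, each relative to DMSO control. Two independent experiments, each in 3 replicates; mean ± SD.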
(Flow cytometry measures light scatter and fluorescence of single cells or particles in a stream.)

For assay [3], the system named is Jurkat. The assay can be described thus: Induction of apoptosis in human Jurkat cells after 48 hrs at 50 uM by flow cytometry relative to control. In kind it is functional. In short, it runs like this: as §2
The test system of the next assay is MCF7/AZ. In words: Antiproliferative activity against human MCF7/AZ cells after 48 hrs by MTT assay relative to control. In kind it is functional, cell-based. In short, it runs like this:
as §1

Assay [4] has as its system Jurkat. The assay can be described thus: Growth inhibition of human Jurkat cells at 50 uM by Trypan blue dye exclusion method. In kind it is functional, cell-based.
For assay [5], the system named is Jurkat. The assay can be described thus: Induction of apoptosis in human Jurkat cells assessed as viable cells at 5 uM after 48 hrs by flow cytometry relative to control. Conditions: read-out: Activity. In kind it is functional. In a few lines: (§3)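 Jurkat human T-cell leukemia cells were exposed to compound for 48 h and then stained with annexin-V/propidium iodide for flow cytometry. Apoptotic and live cell percentages are expressed relative to a DMSO control. Values are mean ± SD from two independent experiments, each run in 3 replicates.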

Assay [6] concerns Jurkat. The assay can be described thus: Induction of apoptosis in human Jurkat cells after 48 hrs at 5 uM by flow cytometry relative to control. In kind it is functional. In short, it runs like this: as §3

As for `Cc1ccc(S(=O)(=O)N2C(N)=C(C#N)[C@@H](c3ccccc3)[C@H]2C(=O)c2ccc(Br)cc2)cc1` (relative stereo), the outcome in the assay with Jurkat [1], in the assay with HeLa and in the assay on MCF7/AZ was Active. Further, the viability at 50 µM with Jurkat [2] came out at 56%. In addition, in the assay on Jurkat [3], the Activity is 30%.

In the case of `Cc1ccc(S(=O)(=O)N2C(N)=C(C#N)[C@@H](c3ccccc3)[C@@H]2C(=O)c2ccc(Br)cc2)cc1` (relative stereo), the outcome with HeLa, in the assay with Jurkat [4] and in the assay with MCF7/AZ was Active. The viability at 50 µM in the assay on Jurkat [2] was 96%. Also, in the assay on Jurkat [3], the Activity was determined as 3%.

Consider `COc1ccc(S(=O)(=O)N2C(N)=C(C#N)[C@@H](c3ccccc3)[C@@H]2C(=O)c2ccc(Br)cc2)cc1` (relative stereo), for which the result in the assay with HeLa and with MCF7/AZ was Active.

For `COc1ccc(S(=O)(=O)N2C(N)=C(C#N)[C@@H](c3ccccc3)[C@H]2C(=O)c2ccc(Br)cc2)cc1` (relative stereo), the result with HeLa and in the assay with MCF7/AZ was Active.

On to `COc1cc([C@@H]2c3cc4c(cc3[C@H](O)[C@H]3COC(=O)[C@H]23)OCO4)cc(OC)c1OC` [PODOFILOX], for which the viability at 5 µM in the assay with Jurkat [5] is 22%. This compound also yielded an Activity with Jurkat [6] of 63%.
